Laboratory results as given in the RNAGym collection of RNA variant scans (doi:10.1126/science.aae0568).
This sample holds only a part of the variants without activity.

B1: tRNA (parent)
chain: GUUCCGUUGGCGUAAUGGUAACGCGUCUCCCUCCUAAGGAGAAGACUGCGGGUUCGAGUCCCGUACGGAACG

Variants of: B1
Experiment: yeast fitness relative to wild type (ratio to wild type); higher = fitter; tRNA-Arg(CCU), competitive growth, 37 C, YPD
Procedure, shortened: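 Variants of the tRNA-Arg(CCU) gene were chemically synthesised with a 3% per-site mutation rate across 69 sites and placed at the native genomic locus in Saccharomyces cerevisiae. Six parallel replicates of the pooled strains were competed in YPD at 37°C for 24 hours, and gene amplicons from the start and end populations were read by 100-nucleotide paired-end sequencing. Darwinian fitness relative to wild type was derived from changes in genotype frequencies. Genotypes required ≥ 100 starting reads, and estimates < 0.5 were set to 0.5.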
GUUCCGUUCGCGUAAUGGUAACGCGUCUCCCUCCUUAGGAGAAGACUGCGGGUUCGAGUGCCCUACGGAACG [G9C A36U C60G G63C] showed a yeast fitness of at most 0.5. Variant GUUCCGUUCGCGUAAUGGUAACGCGUCUCCCUCCUAGGGAGAAGACUGCGGGUUCGAGUCCUGUACGGAACG [G9C A37G C62U] has a yeast fitness of at most 0.5. For GUUCCGUUCGCGUAAUGGUAACGCGUCUCCCUCCUAGGGAAAAGACUGCAGGUUCGAGUCCCGUACGGAACG [G9C A37G G41A G50A], the yeast fitness was 0.532. For GUUCCGUUCGCGUAAUGGUAACGCGUCUCCCUCCUAGGGAGAAGACUGCGGGUUCGAGUCCCGUACGAAACG [G9C A37G G68A], the yeast fitness was at most 0.5. Work on GUUCCGUUCGCGUAAUGGUAACGCGUCUCCCUCCUAUGGAGAAGACUGCGGGUUCGAGUCCCGUACGGAACG [G9C A37U] yielded a yeast fitness of 0.663. Variant GUUCCGUUCGCGUAAUGGUAACGCGUCUCCCUCCUAUGGAGAAGACUGCGGAUUCGAGUCCCGUACGGAACG [G9C A37U G52A] has a yeast fitness of at most 0.5. In the case of GUUCCGUUCGCGUAAUGGUAACGCGUCUCCCUCCUAAGGUGAAGACUGCGGGUUCGAGUCCCGUAUGGAACG [G9C A40U C66U], the yeast fitness is reported as 0.622. Variant GUUCCGUUCGCGUAAUGGUAACGCGUCUCCCUCCUAAGGAGGAGACUGCGGGUUCGAGUCCCGUACGGAACG [G9C A42G] has a yeast fitness of 0.673. Work on GUUCCGUUCGCGUAAUGGUAACGCGUCUCCCUCCUAAGGAGGAGACUGCGGGUUCGAGUCCGGUACGGGACG [G9C A42G C62G A69G] yielded a yeast fitness of at most 0.5. In the case of GUUCCGUUCGCGUAAUGGUAACGCGUCUCCCUCCUAAGGAGUAGACUGCGGGUUCGAGUCCCGUACGGAACG [G9C A42U], the yeast fitness is reported as 0.624. Work on GUUCCGUUCGCGUAAUGGUAACGCGUCUCCCUCCUAAGGAGUAGACUGCGGGUUCGAGUCCGGUACGGAACG [G9C A42U C62G] yielded a yeast fitness of at most 0.5. GUUCCGUUCGCGUAAUGGUAACGCGUCUCCCUCCUAAGGAGAGGACUGCGGGUUCGAGUCCCGUACGAAACG [G9C A43G G68A] gave a yeast fitness of at most 0.5. GUUCCGUUCGCGUAAUGGUAACGCGUCUCCCUCCUAAGGAGAUGACUGCGGGUUCGAGUCCCGUACGGAACG [G9C A43U] showed a yeast fitness of 0.694. For GUUCCGUUCGCGUAAUGGUAACGCGUCUCCCUCCUAAGGAGAUGACUGAGGGUUCGAGUCCCGUACGGAACG [G9C A43U C49A], the yeast fitness was at most 0.5. Variant GUUCCGUUCGCGUAAUGGUAACGCGUCUCCCUCCUAAGGAGAAGGCUGCGGGUUCGAGUCCCGUACGGAACG [G9C A45G] has a yeast fitness of 0.78. Variant GUUCCGUUCGCGUAAUGGUAACGCGUCUCCCUCCUAAGGAGAAGACUGCGGGUUCGCGUCCCGUACGGAACG [G9C A57C] has a yeast fitness of 0.56. Variant GUUCCGUUCGCGUAAUGGUAACGCGUCUCCCUCCUAAGGAGAAGACUGCGGGUUCGGGACCCGUACGGAACG [G9C A57G U59A] has a yeast fitness of at most 0.5. For GUUCCGUUCGCGUAAUGGUAACGCGUCUCCCUCCUAAGGAGAAGACUGCGGGUUCGAGUCCCGUACGGAGCG [G9C A70G], the yeast fitness was 0.615. GUUCCGUUCGAGUAUUGGUAACGGGUCUCCCUGCUAACGAGAGGACUGCGGGUUCGAGUUCCAUACGGAACG [G9C C11A A15U C24G C33G G38C A43G C60U G63A] showed a yeast fitness of at most 0.5. In the case of GUUCCGUUCGAGUAUUGGUAACGGGUCUCCCUGCUAACGAGAGGACUGCGGGUUCGAGUCGCGUACGGAACG [G9C C11A A15U C24G C33G G38C A43G C61G], the yeast fitness is reported as at most 0.5. In the case of GUUCCGUUCGAGUAAUGGUAACGCGUCUCCCUCCUAAGGCGAAGACUGCGGGUUCGAGUCCCGUACGGAACG [G9C C11A A40C], the yeast fitness is reported as 0.671. With GUUCCGUUCGAGUAAUGGUAACGCGUCUCCCUAAUACGGAGAGGACUGCGGGUUCGAGUCCCGUACGGAACG [G9C C11A C33A C34A A37C A43G] the yeast fitness was at most 0.5. GUUCCGUUCGAGUAAUGGUAACGCGUCUCCCUCCUAAGGAGAAGACGGCGGGUUCGAGACCCGUACGGAACG [G9C C11A U47G U59A] gave a yeast fitness of at most 0.5. Work on GUUCCGUUCGGGUAAUGGUUACGCGUCUCCUUCCUAACGAGAAGACUGCGGGUUCGAGUCCCGUACGGAACG [G9C C11G A20U C31U G38C] yielded a yeast fitness of at most 0.5. In the case of GUUCCGUUCGGGUAAUGGUAACGUGUCUCCUUCCUAAGGAGAAGACUGCGGGUUCGAGACCCGUACGGACCG [G9C C11G C24U C31U U59A A70C], the yeast fitness is reported as 0.563. With GUUCCGUUCGGGUAAUGGUAACGUGUCUCCUUCCUAAGGAGAAGACUGCGGGUUCGAGGCCCGUACGGACCG [G9C C11G C24U C31U U59G A70C] the yeast fitness was at most 0.5. In the case of GUUCCGUUCGGCUAAUGGUAACGCGUCCCCCUCCUAAGGAGAAGACUGCGGGUUCGAGUCUCGUACGGAACG [G9C C11G G12C U28C C61U], the yeast fitness is reported as 0.747. In the case of GUUCCGUUCGUGUAAUGGUAACGCGUCUCCCUCCUCAGGAGAAGACUGCGGGUUCGAGUCCCGUACGGAACG [G9C C11U A36C], the yeast fitness is reported as at most 0.5. Work on GUUCCGUUCGUGUAAUGGUAACGGGUCUCCUUCUUAAGGAGAAGACUGUGGGUUCGAGUCCCGUACGGCACG [G9C C11U C24G C31U C34U C49U A69C] yielded a yeast fitness of at most 0.5. GUUCCGUUCGUGUAAUGGUAACGCGUCUCCAUCCUAAGGCGAUGACUGCGGGUUCGAGUCCCGUGGGGAACG [G9C C11U C31A A40C A43U A65G C66G] gave a yeast fitness of at most 0.5. For GUUCCGUUCGCGUAAUGGUAAGGCGUCUCCCUACUAAGGAGAAGACUGCGGGUUCGAGUCCCGUACGGAACG [G9C C22G C33A], the yeast fitness was 0.598. For GUUCCGUUCGCGUAAUGGUAAGGCGUCUCCCUCCUAAGGAGAAGACUGCGGGUUCGAGUCACAUACGGAACG [G9C C22G C61A G63A], the yeast fitness was at most 0.5. For GUUCCGUUCGCGUAAUGGUAAGGCGUCUCCCUCCUAAGGAGAAGACUGCGGGUUCGAGUCCAGUACGGAACG [G9C C22G C62A], the yeast fitness was at most 0.5. For GUUCCGUUCGCGUAAUGGUAAGGCGUCUCCCUCCUAAGGAGAAGACUGCGGGUUCGAGUCCUGUAAGGAACG [G9C C22G C62U C66A], the yeast fitness was at most 0.5. Variant GUUCCGUUCGCGUAAUGGUAACGAGUCUCCCUCCUAAGGAGAAGACUGCGGGUUCGAGUCCGGUACGGAACG [G9C C24A C62G] has a yeast fitness of at most 0.5. Variant GUUCCGUUCGCGUAAUGGUAACGGGUCUGCCUCCUAAGGAGAAGACUGCGGGUUUGAGUCCCGUACGGAGCG [G9C C24G C29G C55U A70G] has a yeast fitness of at most 0.5. GUUCCGUUCGCGUAAUGGUAACGGGUCUCUCUCCUAAGGAGAAGACUGCGGGUUCGAGUCCCGUACGGAACG [G9C C24G C30U] gave a yeast fitness of at most 0.5. In the case of GUUCCGUUCGCGUAAUGGUAACGUGUCUCGCUCCUAAGGAGAAGACUGCGAGUUCGAGUUCCGUACAGAACG [G9C C24U C30G G51A C60U G67A], the yeast fitness is reported as 0.543.
